ChEMBL document CHEMBL1124663, “Design, synthesis, antineoplastic activity, and chemical properties of bis(carbamate) derivatives of 4,5-bis(hydroxymethyl)imidazole” (J Med Chem, 1989)

Key:
Mus musculus [1] = assay: Ability of 50 mg/kg of compound to kill L1210 tumor cells in mice is expressed as the log of the tumor cell population at the onset of treatment minus the log of the tumor cell population at the end of treatment; format: functional
In short: (§1)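 L1210 leukemia, 10^5 cells implanted ip on day 0. Drug given ip daily on days 1-5 as a saline suspension freshly prepared before each injection. Read-out is median survival of treated versus control mice (% T/C), and log cell kill is derived from it.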

Mus musculus [2] = assay: The percent of the median survival time of test mice compared to control mice is % T/C which refers to tumor size in this case. It is determined for mice administered with 100 mg/kg compound on day 11 for MX-1 tumor cells; format: functional; settings: route intraperitoneal
In short: (§2)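 Human MX-1 mammary xenograft, a 1 mm3 (0.5 mg) tumor fragment implanted under the renal capsule of NCR-nu mice on day 0. Drug given ip as a fresh saline suspension on days 1, 5 and 9. Tumor size is assessed on day 11. A negative % T/C is percent shrinkage relative to the initial implant. Survivors in the toxicity group are […].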

Mus musculus [3] = assay: Ability of 200 mg/kg of compound to kill M5076 tumor cells in mice is expressed as the log of the tumor cell population at the onset of treatment minus the log of the tumor cell population at the end of treatment; format: functional
In short: (§3)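 M5076 sarcoma, 10^6 cells ip on day 0 in B6C3F1 mice. Drug given ip as a fresh saline suspension every fourth day (days 1, 5, 9, 13). % T/C is median survival of treated versus control mice, counting long-term survivors. Cures are 60-day survivors. Log cell kill is derived from this.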

Mus musculus [4] = assay: The toxicity day was evaluated on day 5 for L1210 tumor cells of test animals dosed with 50 mg/kg of compound; 6/6; format: functional
In short: (§4)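 L1210 leukaemia, 10^5 cells, implanted ip on day 0. Freshly prepared saline suspension dosed ip daily on days 1-5. Toxicity evaluated on day 5 as survivors over animals in the initial test group.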

Mus musculus [5] = assay: Body weight difference (BWD) of test animals administered with 200 mg/kg compound is determined on day 10 for LOX tumor cells.
Mus musculus [6] = assay: Ability of 100 mg/kg of compound to kill L1210 tumor cells in mice is expressed as the log of the tumor cell population at the onset of treatment minus the log of the tumor cell population at the end of treatment; format: functional; in short: as §1
Mus musculus [7] = assay: Body weight difference (BWD) of test animals administered with 25 mg/kg compound is determined on day 14 for M5076 minus 1 tumor cells; format: functional
In short: (§5)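 M5076 sarcoma: 10^6 cells inoculated ip on day 0 in B6C3F1 mice. Fresh saline suspension dosed ip every fourth day, on days 1, 5, 9 and 13. Body weight difference in g (treated minus control) taken as day 14 minus day 1. Ten mice per group.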

Mus musculus [8] = assay: Ability of 100 mg/kg of compound to kill M5076 tumor cells in mice is expressed as the log of the tumor cell population at the onset of treatment minus the log of the tumor cell population at the end of treatment; format: functional; in short: as §3
Mus musculus [9] = assay: Body Weight Difference (BWD) of test animals administered with 6.25 mg/kg compound is determined on day 5 for P388 tumor cells; format: functional
In short: (§6)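 P388 leukaemia: about 10^6 cells in ascitic fluid inoculated ip on day 0 (CD2F1 mice). Compound given ip in normal saline as a freshly prepared solution or suspension, once daily on days 1–5. Treated-minus-control body weight difference in g, taken as day 5 minus day 1 weight. Groups of six.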

Mus musculus [10] = assay: Body weight difference (BWD) of test animals administered with 100 mg/kg compound is determined on day 14 for M5076 minus 1 tumor cells; format: functional; in short: as §5
Mus musculus [11] = assay: The toxicity day was […] for M5076 minus 1 tumor cells of test animals dosed with 100 mg/kg of compound; 10/10; format: functional
In short: (§7)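 M5076 sarcoma, 10^6 cells, inoculated ip into B6C3F1 mice on day 0. Fresh saline suspension given ip every fourth day (days 1, 5, 9, 13). Toxicity survivors were scored on day 5 as survivors over initial group. Body-weight difference was day 14 minus day 1.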

Mus musculus [12] = assay: Body weight difference (BWD) of test animals administered with 200 mg/kg compound is determined on day 5 for L1210 tumor cells; format: functional
In short: (§8)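 L1210 leukaemia: 10^5 cells implanted ip on day 0 in mice. Freshly prepared saline suspension given ip once daily on days 1–5. Body weight difference in g (treated minus control) taken as day 5 minus day 1. Six animals per dose.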

Mus musculus [13] = assay: Body weight difference (BWD) of test animals administered with 12.5 mg/kg compound is determined on day 5 for L1210 tumor cells; format: functional; in short: as §8
Mus musculus [14] = assay: Toxicity day evaluation was carried out on day 5 for animal dosed with 100 mg/kg compound; 6/6; format: organism-based; parameters: dose 100 mg/kg; settings: in vivo
Mus musculus [15] = assay: Toxicity day evaluation was carried out on day 5 for animal dosed with 50 mg/kg compound; 6/6; format: organism-based; parameters: dose 50 mg/kg; settings: in vivo
Mus musculus [16] = assay: The percent of the median survival time of test mice compared to control mice, administered with 25 mg/kg compound on day 14 for M5076 minus 1 tumor cells; format: functional; in short: as §3
Mus musculus [17] = assay: The toxicity day was evaluated on day 5 for L1210 tumor cells of test animals dosed with 25 mg/kg of compound; 6/6; format: functional; in short: as §4
Mus musculus [18] = assay: The percent of the median survival time of test mice compared to control mice is % T/C. It is determined for mice administered with 50 mg/kg compound on day 0 for LOX 1 tumor cells.; format: functional; settings: route intraperitoneal
Mus musculus [19] = assay: The percent of the median survival time of test mice compared to control mice is % T/C which refers to tumor size in this case. It is determined for mice administered with 60 mg/kg compound on day 11 for MX-1 tumor cells; format: functional; settings: route intraperitoneal; in short: as §2
Mus musculus [20] = assay: The toxicity day was evaluated on […] for MX-1 tumor cells of test animals dosed with 200 mg/kg of compound; 1/6; format: functional; in short: as §2
[21] = Retention time was determined; format: ADME
Mus musculus [22] = assay: Ability of 50 mg/kg of compound to kill M5076 tumor cells in mice is expressed as the log of the tumor cell population at the onset of treatment minus the log of the tumor cell population at the end of treatment; format: functional; in short: as §3
Mus musculus [23] = assay: The toxicity day was evaluated on day 0 for LOX tumor cells of test animals dosed with 200 mg/kg of compound; 3/6; format: functional
Mus musculus [24] = assay: The percent of the median survival time of test mice compared to control mice, administered with 100 mg/kg compound on day 5 for L1210 tumor cells; format: functional; in short: as §1
Mus musculus [25] = assay: Body Weight Difference (BWD) of test animals administered with 25 mg/kg compound is determined on day 5 for P388 tumor cells; format: functional; in short: as §6
Mus musculus [26] = assay: The percent of the median survival time of test mice compared to control mice, administered with 100 mg/kg compound on day 14 for M5076 minus 1 tumor cells; format: functional; in short: as §3
Mus musculus [27] = assay: The […] for M5076 minus 1 tumor cells of test animals dosed with 50 mg/kg of compound; 10/10; format: functional; in short: as §7
Mus musculus [28] = assay: Body weight difference (BWD) of test animals administered with 100 mg/kg compound is determined on day 10 for LOX tumor cells.
Mus musculus [29] = assay: Body weight difference (BWD) of test animals administered with 100 mg/kg compound is determined on day 5 for L1210 tumor cells; format: functional; in short: as §8

Molecule `CNC(=O)OCc1nc(SC)n(C)c1COC(=O)NC` has a KE (Mus musculus [1]) of -1.94, a T/C (Mus musculus [2]) of -73% and a KE (Mus musculus [3]) of 0.98. For the same molecule, the “Survivors / animals tested” value (Mus musculus [4]) was 6, the BWD (Mus musculus [5]) was -11.5 g and the KE (Mus musculus [6]) was -0.29. For the same molecule, the BWD (Mus musculus [7]) was -2 g, the KE (Mus musculus [8]) was -0.34 and the BWD (Mus musculus [9]) was -0.7 g. The BWD (Mus musculus [10]) was -1.2 g, the “Survivors / animals tested” value (Mus musculus [11]) was 10 and the BWD (Mus musculus [12]) was -3.6 g. The BWD (Mus musculus [13]) was -0.2 g, the “Survivors / animals tested” value (Mus musculus [14]) was 6 and the “Survivors / animals tested” value (Mus musculus [15]) was 6. For the same molecule, the T/C (Mus musculus [16]) was 122%, the “Survivors / animals tested” value (Mus musculus [17]) was 6 and the T/C (Mus musculus [18]) was 231%. For the same molecule, the T/C (Mus musculus [19]) was -91%, the “Survivors / animals tested” value (Mus musculus [20]) was 1 and the TR [21] was 39 min. For the same molecule, the KE (Mus musculus [22]) was -1.63, the “Survivors / animals tested” value (Mus musculus [23]) was 3 and the T/C (Mus musculus [24]) was 145%. For the same molecule, the BWD (Mus musculus [25]) was -1.4 g, the T/C (Mus musculus [26]) was 151% and the “Survivors / animals tested” value (Mus musculus [27]) was 10. The BWD (Mus musculus [28]) was -5.1 g and the BWD (Mus musculus [29]) was -1.9 g.
